The results in this text go back to ChEMBL document CHEMBL4376860, “Discovery of Novel Dual Poly(ADP-ribose)polymerase and Phosphoinositide 3-Kinase Inhibitors as a Promising Strategy for Cancer Therapy” (J Med Chem, 2020).

Series [1] concerns the target Poly [ADP-ribose] polymerase 1 (Homo sapiens, UniProt P09874). As to the kind of experiment: Inhibition of recombinant human PARP1 using histone as substrate after 1 hr in presence of biotinylated NAD+ by ELISA.
The subject of series [2] is MDA-MB-231. As to the kind of experiment: Potency index, ratio of BKM120 IC50 to test compound IC50 for antiproliferative activity against human MDA-MB-231 cells. The format is functional.
The subject of series [3] is MDA-MB-468. In words: Inhibition of PI3K in human MDA-MB-468 cells assessed as reduction in pS6 phosphorylation at S240 residue at 1 uM measured after 6 to 72 hrs by Western blot analysis. The format is cell-based. The gist of the method: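 MDA-MB-468 cells seeded overnight, then exposed for 6 h; control medium contained 1‰ DMSO. Lysates run on 8–12% SDS-PAGE and transferred to PVDF. Blots blocked in 5% BSA/TBST and probed for pAKT-Ser473/total AKT or pS6-Ser240/total S6, with β-actin as loading control. HRP secondary with ECL detection; bands quantified by densitometry. Three independent experiments.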

The test system of series [4] is MDA-MB-468. As to the kind of experiment: Inhibition of PI3K in human MDA-MB-468 cells assessed as increase in gammaH2AX foci formation at 1 uM measured after 72 hrs by DAPI staining based immunofluorescence microscopic analysis. The format is cell-based. The gist of the method: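 MDA-MB-468 cells on coverslips given drugs for 72 h. Fixed in 3% formaldehyde, permeabilized with 0.1% Triton X-100, blocked in 10% FBS/PBS, then rabbit anti-γH2AX (Ser139) overnight at 4 °C. Secondary antibody and DAPI stain followed. About 200 cells scored for foci; a cell was positive with more than 5 foci. Three independent experiments.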

Series [5] has as its system MDA-MB-468. As to the kind of experiment: Antitumor activity against human MDA-MB-468 cells xenografted in BALB/c mouse assessed as tumor growth inhibition at 50 mg/kg, ip administered every 2 days for 34 days and measured at 2 days interval during compound dosing relative to control. The format is functional. To be noted: MDA-MB-468, ip, read-out: TGI.
Series [6] is described as follows: Toxicity in BALB/c mouse xenografted with human MDA-MB-468 cells assessed as mortality at 50 mg/kg, ip administered every 2 days for 34 days. The class given is organism-based. To be noted: in vivo. The gist of the method: (§1)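 Nude mice bearing subcutaneous right-flank MDA-MB-468 tumours (2 × 10^6 exponential-phase cells implanted). Randomised at about 100 mm³ tumour volume; 6 mice per group. Dosed ip every 2 days for 34 days. Vehicle controls received PBS with 5% DMSO. Body weight and tumour size recorded every 2 days; tumour volume calculated as ab²/2 from caliper diameters.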

Series [7] deals with Mus musculus. As to the kind of experiment: In vivo inhibition of PI3K in BALB/c mouse xenografted with human MDA-MB-468 cells assessed as reduction in AKT phosphorylation at S473 residue at 50 mg/kg, ip administered every 2 days for 34 days measured post-last dose by Western blot analysis. The class given is functional, organism-based.
The subject of series [8] is Mus musculus. As to the kind of experiment: In vivo activation of ETS1 in BALB/c mouse xenografted with human MDA-MB-468 cells assessed as increase in ETS1 phosphorylation at Thr38 residue at 50 mg/kg, ip administered every 2 days for 34 days measured post-last dose by Western blot analysis. The class given is functional, organism-based.
Series [9] has as its system Mus musculus. As to the kind of experiment: In vivo inhibition of PI3K in BALB/c mouse xenografted with human MDA-MB-468 cells assessed as reduction in BRCA1 expression at 50 mg/kg, ip administered every 2 days for 34 days measured post-last dose by Western blot analysis. The format is functional, organism-based.
The subject of series [10] is MDA-MB-468. As to the kind of experiment: Induction of apoptosis in human MDA-MB-468 cells xenografted in BALB/c mouse assessed as increase in cleaved PARP expression at 50 mg/kg, ip administered every 2 days for 34 days measured post last dose by Western blot analysis. The format is functional, organism-based.
Series [11] concerns the target Poly [ADP-ribose] polymerase 2 (Homo sapiens, UniProt Q9UGN5). As to the kind of experiment: Inhibition of recombinant human PARP2 using histone as substrate after 1 hr in presence of biotinylated NAD+ by ELISA.
The target of series [12] is Phosphatidylinositol 4,5-bisphosphate 3-kinase catalytic subunit delta isoform (Homo sapiens, UniProt O00329). As to the kind of experiment: Inhibition of PI3Kdelta (unknown origin) using PIP2 as substrate measured after 2 hrs by ADP-glo plus luminescence assay. The procedure, abridged:
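ADP-Glo Plus luminescence assay in 50 µL of 10 mM Tris-HCl pH 7.5 with 25 µM ATP, 9.75 µM PIP2, 4 mM MgCl2, 50 mM NaCl, 0.05% Chaps, 1 mM DTT, 5% glycerol and 2% DMSO. Enzyme: PI3Kα and β at 60 ng/mL, δ at 45 ng/mL. Ten-point 3-fold dilutions from 1 µM. Incubation at room temperature for 1 h (α, β) or 2 h (δ). IC50 by nonlinear regression.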

Series [13] concerns MDA-MB-468. As to the kind of experiment: Inhibition of PI3K in human MDA-MB-468 cells assessed as reduction in BRCA1 mRNA level at 1 uM in presence of PARP inhibitor olaparib by Trizol reagent-based RT-PCR analysis. The class given is cell-based. The procedure, abridged: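 Total RNA from treated MDA-MB-468 cells extracted with TRIzol. BRCA1 or BRCA2 mRNA quantified by real-time PCR with GAPDH as internal control. Results given as fold change relative to the internal control. Mean ± SD of three independent experiments.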

For series [14], the system named is MDA-MB-468. As to the kind of experiment: Inhibition of PI3K in human MDA-MB-468 cells assessed as reduction in RAD51 foci formation at 1 uM measured after 72 hrs in presence of PARP inhibitor olaparib by DAPI staining based immunofluorescence microscopic analysis. The format is cell-based. The gist of the method: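 RAD51 foci in MDA-MB-468 cells on coverslips after 72 h drug exposure. Cells fixed (3% formaldehyde), permeabilized (0.1% Triton X-100), blocked in 10% FBS/PBS, incubated overnight at 4 °C with rabbit anti-RAD51 polyclonal, then secondary antibody plus DAPI. Foci and percent positive cells (>5 foci per cell) counted from about 200 cells. Mean ± SD of three independent experiments.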

Series [15] has as its system MDA-MB-468. As to the kind of experiment: Induction of apoptosis in human MDA-MB-468 cells assessed as viable cells at 1 uM measured after 72 hrs in presence of PARP inhibitor olaparib by Annexin V-FITC/propidium iodide staining based flow cytometry (reference value: 95.2%). The format is functional. To be noted: MDA-MB-468, 72 h, read-out: Activity.
Series [16] concerns MDA-MB-468. As to the kind of experiment: Antitumor activity against human MDA-MB-468 cells xenografted in BALB/c mouse assessed as tumor growth inhibition at 27.5 mg/kg, ip administered every 2 days for 34 days and measured at 2 days interval during compound dosing relative to control. The format is functional. To be noted: MDA-MB-468, ip, read-out: TGI.
For series [17], the system named is MDA-MB-468. In words: Antitumor activity against human MDA-MB-468 cells xenografted in BALB/c mouse assessed as tumor growth inhibition at 27.5 mg/kg, ip administered every 2 days for 34 days and measured at 2 days interval during compound dosing in presence of PARP inhibitor olaparib relative to control. The class given is functional. To be noted: MDA-MB-468, ip, read-out: TGI.

Series [18] in a line: Toxicity in BALB/c mouse xenografted with human MDA-MB-468 cells assessed as mortality at 50 mg/kg, ip administered every 2 days for 34 days in presence of PARP inhibitor olaparib. To be noted: in vivo. The format is organism-based. The gist of the method:
as §1

Series [19] concerns MDA-MB-468. As to the kind of experiment: cells. To be noted: Homo sapiens, MDA-MB-468, 168 h, read-out: pIC50 (converted).
Series [20] concerns BXPC-3. As to the kind of experiment: cells. To be noted: Homo sapiens, BXPC-3, 168 h, read-out: pIC50 (converted).

Active and inactive are the calls of the source. The calls are words filed in the database; no cut-off is given here.

Phosphatidylinositol 4,5-bisphosphate 3-kinase catalytic subunit delta isoform, sequence (O00329 whole entry, canonical isoform): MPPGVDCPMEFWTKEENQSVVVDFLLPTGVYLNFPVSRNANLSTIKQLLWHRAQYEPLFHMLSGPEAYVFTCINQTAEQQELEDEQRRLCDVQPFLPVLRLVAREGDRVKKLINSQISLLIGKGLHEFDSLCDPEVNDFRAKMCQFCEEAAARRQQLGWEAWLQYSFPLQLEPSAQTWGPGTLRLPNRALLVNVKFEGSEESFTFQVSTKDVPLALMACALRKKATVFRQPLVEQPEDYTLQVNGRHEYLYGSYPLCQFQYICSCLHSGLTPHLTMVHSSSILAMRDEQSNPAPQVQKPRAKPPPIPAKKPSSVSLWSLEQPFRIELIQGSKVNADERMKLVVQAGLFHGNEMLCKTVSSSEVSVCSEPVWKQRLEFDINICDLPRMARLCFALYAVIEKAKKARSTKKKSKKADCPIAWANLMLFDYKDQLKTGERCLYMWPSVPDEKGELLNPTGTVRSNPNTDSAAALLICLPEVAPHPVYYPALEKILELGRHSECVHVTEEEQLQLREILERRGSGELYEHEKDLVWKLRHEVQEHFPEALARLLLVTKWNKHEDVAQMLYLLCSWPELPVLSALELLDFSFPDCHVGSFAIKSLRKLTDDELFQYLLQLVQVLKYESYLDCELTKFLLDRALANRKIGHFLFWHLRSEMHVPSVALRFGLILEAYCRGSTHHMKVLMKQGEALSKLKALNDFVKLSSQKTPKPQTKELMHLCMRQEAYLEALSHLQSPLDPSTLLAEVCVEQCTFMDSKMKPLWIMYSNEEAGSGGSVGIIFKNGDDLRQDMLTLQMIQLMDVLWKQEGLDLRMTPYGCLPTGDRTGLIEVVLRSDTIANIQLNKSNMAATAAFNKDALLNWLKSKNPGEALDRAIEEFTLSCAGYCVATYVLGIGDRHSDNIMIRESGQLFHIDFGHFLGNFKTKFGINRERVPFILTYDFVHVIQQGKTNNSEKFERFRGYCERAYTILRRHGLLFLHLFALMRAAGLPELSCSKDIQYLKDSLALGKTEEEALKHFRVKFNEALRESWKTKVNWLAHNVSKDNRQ
Poly [ADP-ribose] polymerase 2, sequence (Q9UGN5 whole entry, canonical isoform): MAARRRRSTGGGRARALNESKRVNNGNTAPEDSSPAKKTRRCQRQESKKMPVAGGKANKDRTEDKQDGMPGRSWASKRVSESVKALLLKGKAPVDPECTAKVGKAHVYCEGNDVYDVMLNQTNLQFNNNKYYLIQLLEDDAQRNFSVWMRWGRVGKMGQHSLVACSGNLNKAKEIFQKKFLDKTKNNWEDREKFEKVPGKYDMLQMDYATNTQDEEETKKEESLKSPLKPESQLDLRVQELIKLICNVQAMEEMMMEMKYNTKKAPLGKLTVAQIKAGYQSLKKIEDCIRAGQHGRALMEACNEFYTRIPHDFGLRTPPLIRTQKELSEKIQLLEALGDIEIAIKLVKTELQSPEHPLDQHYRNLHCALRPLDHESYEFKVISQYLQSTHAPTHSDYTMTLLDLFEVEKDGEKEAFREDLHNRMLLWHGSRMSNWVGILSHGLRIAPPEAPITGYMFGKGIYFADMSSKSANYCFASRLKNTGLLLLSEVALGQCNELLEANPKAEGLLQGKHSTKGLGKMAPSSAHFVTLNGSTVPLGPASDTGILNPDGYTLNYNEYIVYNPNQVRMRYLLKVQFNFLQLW
Poly [ADP-ribose] polymerase 1, sequence (P09874 whole entry): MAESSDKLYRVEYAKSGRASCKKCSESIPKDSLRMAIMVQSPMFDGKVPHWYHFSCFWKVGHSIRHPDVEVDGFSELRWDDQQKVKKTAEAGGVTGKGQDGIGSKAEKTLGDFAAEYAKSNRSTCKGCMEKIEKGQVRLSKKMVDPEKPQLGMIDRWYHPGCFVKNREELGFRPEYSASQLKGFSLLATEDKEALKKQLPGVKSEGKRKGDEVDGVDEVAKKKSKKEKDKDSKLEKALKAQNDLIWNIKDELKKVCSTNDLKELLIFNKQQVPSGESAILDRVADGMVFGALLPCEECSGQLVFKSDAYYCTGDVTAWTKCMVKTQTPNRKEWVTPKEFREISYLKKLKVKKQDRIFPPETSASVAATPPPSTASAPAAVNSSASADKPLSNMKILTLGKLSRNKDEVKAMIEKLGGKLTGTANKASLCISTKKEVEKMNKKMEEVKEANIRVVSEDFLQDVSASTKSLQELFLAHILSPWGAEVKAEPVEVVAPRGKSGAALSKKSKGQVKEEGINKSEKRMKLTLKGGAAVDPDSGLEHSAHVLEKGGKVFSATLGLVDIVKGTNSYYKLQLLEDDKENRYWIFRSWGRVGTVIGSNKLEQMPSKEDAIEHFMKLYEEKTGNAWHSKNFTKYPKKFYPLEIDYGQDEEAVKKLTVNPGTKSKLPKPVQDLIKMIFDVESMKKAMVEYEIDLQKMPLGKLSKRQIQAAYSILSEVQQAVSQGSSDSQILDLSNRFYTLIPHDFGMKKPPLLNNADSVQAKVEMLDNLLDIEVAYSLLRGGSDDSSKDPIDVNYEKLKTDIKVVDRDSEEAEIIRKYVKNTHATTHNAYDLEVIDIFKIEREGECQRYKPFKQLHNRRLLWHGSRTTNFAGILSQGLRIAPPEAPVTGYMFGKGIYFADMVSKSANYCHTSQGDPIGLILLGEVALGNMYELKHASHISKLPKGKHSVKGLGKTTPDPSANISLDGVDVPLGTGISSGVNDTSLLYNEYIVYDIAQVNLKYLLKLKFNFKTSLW

Regarding `Nc1cc(C(F)(F)F)c(-c2nc3c(c(N4CCOCC4)n2)CCN(C(=O)c2cc(Cc4n[nH]c(=O)c5ccccc45)ccc2F)C3)cn1`, the results for the IC50 in [1], in [11] and in series [12] were 6.03 nM, 3.63 nM and 7.41 nM, respectively. The “Ratio IC50” value in series [2] is “>=4”. Also, the inhibition result in [3], in [4], in [7] and in series [9] was “Active” each time. The inhibition in vivo at 50 mg/kg in series [5] turned out to be 73.4%. The Activity result in series [6] is “Non-Toxic”. For the same compound, the result in [8] and in series [10] was Active.
In the case of `Nc1cc(C(F)(F)F)c(-c2cc(N3CCOCC3)nc(N3CCOCC3)n2)cn1` [BUPARLISIB], the inhibition result in [13] and in [14] was “Active” each time. Further, the viability at 1 µM in series [15] came to 81.5%. Besides, the inhibition in vivo at 27.5 mg/kg in series [16] stood at 33.4%; in series [17], 48.4%. Moreover, the Activity entry in series [18] was “Non-Toxic”. Further, the IC50 in series [19] was 1290 nM; in [20] it was 2450 nM.
